Reference: ChEMBL document CHEMBL1123184, “Thromboxane synthetase inhibitors and antihypertensive agents. 2. N-[(1H-imidazol-1-yl)alkyl]-1H-isoindole-1,3(2H)-diones and N-[(1H-1,2,4-triazol-1-yl)alkyl]-1H-isoindole-1,3(2H)-diones as unique antihypertensive agents” (J Med Chem, 1986)
Values belong to the compound of their own block, whether it stands above or below them. The source made the active and inactive calls.

Tests used:
[1] = molecular target: T1, Thromboxane-A synthase (Rattus norvegicus) (UniProt P49430); experiment: Inhibition of thromboxane formation (thromboxane synthetase) in platelets at 10e-4 M; format: functional
T1 sequence (whole entry): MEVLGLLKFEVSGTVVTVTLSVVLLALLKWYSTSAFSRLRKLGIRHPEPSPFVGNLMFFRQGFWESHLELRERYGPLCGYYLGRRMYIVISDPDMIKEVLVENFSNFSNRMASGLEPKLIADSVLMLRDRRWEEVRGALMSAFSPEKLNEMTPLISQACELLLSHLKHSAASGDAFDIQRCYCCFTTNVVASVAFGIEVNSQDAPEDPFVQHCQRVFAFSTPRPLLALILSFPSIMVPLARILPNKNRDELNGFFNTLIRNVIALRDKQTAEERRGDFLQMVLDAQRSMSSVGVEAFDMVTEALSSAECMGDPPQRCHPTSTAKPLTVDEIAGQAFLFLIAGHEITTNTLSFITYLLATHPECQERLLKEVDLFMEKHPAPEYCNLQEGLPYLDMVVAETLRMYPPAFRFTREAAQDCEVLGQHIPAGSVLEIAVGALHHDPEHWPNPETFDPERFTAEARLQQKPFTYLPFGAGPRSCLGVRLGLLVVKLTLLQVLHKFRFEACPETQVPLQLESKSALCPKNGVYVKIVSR
Summary of the method: (§1)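 SHR washed platelets (4.5–6.0 × 10^4/μL, Krebs phosphate pH 7.4) incubated 10 min at 37 °C with compound at 10^-4 M. Reaction stopped with citric acid on ice. TXB2 quantified by RIA, boiled-control blank subtracted, and percent inhibition of TXB2 formation calculated. Number of determinations given per value.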

Rattus norvegicus [2] = experiment: Compound was tested for the antihypertensive activity in rats, after peroral administration of 100 mg/kg; I=Inactive; format: functional, organism-based; parameters: dose 100 mg/kg
Summary of the method: (§2)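 Male 16-week-old Okamoto SHR (mean arterial pressure 170 ± 1.5 mmHg). Compound suspended in 2% preboiled starch (50 mg/mL) and given by gavage at 100 mg/kg, with 0.9% NaCl load 25 mL/kg. Second identical dose without saline 24 h later. Mean arterial pressure read 28 h after first dose. Active: one rat ≤116 mmHg or mean of two ≤122 mmHg.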

Rattus norvegicus [3] = experiment: Compound was tested for the antihypertensive activity in rats, after peroral administration of 100 mg/kg for 2 days (no. of rats=3); I=Inactive; format: functional, organism-based; parameters: dose 100 mg/kg; summary of the method: as §2
[4] = molecular target: T1, Thromboxane-A synthase (Rattus norvegicus); experiment: Inhibition of thromboxane formation in platelets at a concentration of 10e-4 M; format: functional; summary of the method: as §1
Rattus norvegicus [5] = experiment: Compound was tested for the antihypertensive activity in rats, after peroral administration of 100 mg/kg; A=Active; format: functional, organism-based; parameters: dose 100 mg/kg; summary of the method: as §2
Rattus norvegicus [6] = experiment: Compound was tested for the antihypertensive activity in rats, after peroral administration of 100 mg/kg for 2 days (no. of rats=2); A=Active; format: functional, organism-based; parameters: dose 100 mg/kg; summary of the method: as §2
Thromboxane-A synthase [7] = molecular target: T2, Thromboxane-A synthase (Rattus norvegicus, UniProt P49430); experiment: (§3) Compound was tested for the inhibition of thromboxane synthetase
T2 sequence (P49430 whole entry): T1 sequence (whole entry)
Summary of the method: (§4)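 Washed platelets from urethan-anesthetized SHR aged 19–24 weeks, in oxygenated Krebs phosphate buffer pH 7.4 at (4.5–6.0) × 10^4 platelets/μL. Incubated 10 min at 37 °C with compound, stopped with citric acid on ice. TXB2 measured by RIA; boiled-sample blank subtracted. IC50 read from percent inhibition vs log concentration plot; duplicate measurements.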

Thromboxane-A synthase [8] = molecular target: T2, Thromboxane-A synthase; experiment: as §3; format: functional; summary of the method: as §4
Rattus norvegicus [9] = experiment: Compound was tested for the antihypertensive activity in rats, after peroral administration of 100 mg/kg for 2 days (no. of rats=2); I=Inactive; format: functional, organism-based; parameters: dose 100 mg/kg; summary of the method: as §2
Rattus norvegicus [10] = experiment: Compound was tested for the antihypertensive activity in rats, after peroral administration of 100 mg/kg for 2 days (no. of rats=4); I=Inactive; format: functional, organism-based; parameters: dose 100 mg/kg; summary of the method: as §2
Rattus norvegicus [11] = experiment: Compound was tested for the antihypertensive activity in rats, after peroral administration of 100 mg/kg for 2 days (no. of rats=3); A=Active; format: functional, organism-based; parameters: dose 100 mg/kg; summary of the method: as §2
Rattus norvegicus [12] = experiment: Compound was tested for the antihypertensive activity in rats, after peroral administration of 100 mg/kg for 2 days (no. of rats=2); a=Active; format: functional, organism-based; parameters: dose 100 mg/kg; summary of the method: as §2

- inhibition [1]: 89%
SMILES: CC(CCn1ccnc1)N1C(=O)c2cccc(Br)c2C1=O (stereo unspecified)
- Activity (Rattus norvegicus [2]): inactive

- inhibition [4]: 86%
SMILES: Cc1cn(CCCCN2C(=O)c3ccccc3C2=O)cn1
- Activity (Rattus norvegicus [3]): inactive

- inhibition [1]: 100%
SMILES: O=C1c2ccccc2C(=O)N1CC#CCn1ccnc1
- Activity (Rattus norvegicus [5]): Active

- inhibition [1]: 100%
SMILES: O=C1c2ccc(Cl)c(Cl)c2C(=O)N1CCCCn1ccnc1
- Activity (Rattus norvegicus [2]): inactive

- IC50 (Thromboxane-A synthase [7]): 2000 nM
- inhibition [4]: 99%
SMILES: O=C1c2ccccc2C(=O)N1CCCCn1ccnc1
- Activity (Rattus norvegicus [6]): Active

- inhibition [4]: 85%
SMILES: O=C1c2ccccc2C(=O)N1C/C=C/Cn1ccnc1
- Activity (Rattus norvegicus [6]): Active

- inhibition [4]: 64%
SMILES: O=C1c2ccccc2C(=O)N1CCCn1cncn1
- Activity (Rattus norvegicus [6]): Active

- IC50 (Thromboxane-A synthase [7]): 6000 nM
- inhibition [4]: 92%
SMILES: O=C1c2ccccc2C(=O)N1CCCCCn1ccnc1
- Activity (Rattus norvegicus [6]): Active

- inhibition [4]: 79%
SMILES: O=C1c2ccccc2C(=O)N1CCCCCn1cncn1
- Activity (Rattus norvegicus [6]): Active

- inhibition [1]: 92%
SMILES: O=C1c2cccc(Cl)c2C(=O)N1CCCn1ccnc1
- Activity (Rattus norvegicus [5]): Active

- IC50 (Thromboxane-A synthase [7]): 4000 nM
- inhibition [4]: 100%
SMILES: Cc1cccc2c1C(=O)N(CCCn1ccnc1)C2=O
- Activity (Rattus norvegicus [3]): inactive

- inhibition [1]: 92%
- IC50 (Thromboxane-A synthase [8]): 100 nM
SMILES: O=C1c2ccccc2C(=O)N1CCCCCCCCCCn1ccnc1
- Activity (Rattus norvegicus [2]): inactive

- inhibition [4]: 36%
SMILES: Cc1nccn1CCCN1C(=O)c2ccccc2C1=O
- Activity (Rattus norvegicus [9]): inactive

- inhibition [1]: 100%
- IC50 (Thromboxane-A synthase [8]): 1000 nM
SMILES: O=C1c2cccc(Br)c2C(=O)N1CCCCn1ccnc1
- Activity (Rattus norvegicus [5]): Active

- IC50 (Thromboxane-A synthase [7]): 2000 nM
- inhibition [4]: 100%
SMILES: Cc1cccc2c1C(=O)N(CCCCn1ccnc1)C2=O
- Activity (Rattus norvegicus [6]): Active

- inhibition [1]: 100%
- IC50 (Thromboxane-A synthase [8]): 200 nM
SMILES: O=C1c2ccccc2C(=O)N1CCCCCCCCn1ccnc1
- Activity (Rattus norvegicus [2]): inactive

- inhibition [1]: 100%
- IC50 (Thromboxane-A synthase [8]): 1500 nM
SMILES: O=C1c2ccccc2C(=O)N1CCCCCCn1ccnc1
- Activity (Rattus norvegicus [5]): Active

- inhibition [4]: 57%
SMILES: O=C1c2ccccc2C(=O)N1CCCCn1ccnc1-c1ccccc1
- Activity (Rattus norvegicus [3]): inactive

- inhibition [4]: 65%
SMILES: CCc1nccn1CCCCN1C(=O)c2ccccc2C1=O
- Activity (Rattus norvegicus [9]): inactive

- inhibition [4]: 68%
SMILES: Cc1cn(CCCN2C(=O)c3ccccc3C2=O)cn1
- Activity (Rattus norvegicus [9]): inactive

- inhibition [1]: 100%
SMILES: O=C1c2cccc(Cl)c2C(=O)N1CCCCn1ccnc1
- Activity (Rattus norvegicus [5]): Active

- IC50 (Thromboxane-A synthase [7]): 5000 nM
- inhibition [4]: 94%
SMILES: O=C1c2ccccc2C(=O)N1CCCn1ccnc1
- Activity (Rattus norvegicus [6]): Active

- inhibition [1]: 87%
- IC50 (Thromboxane-A synthase [8]): 600 nM
SMILES: O=C1c2cccc(Br)c2C(=O)N1CCCCCn1ccnc1
- Activity (Rattus norvegicus [2]): inactive

- inhibition [4]: 70%
SMILES: O=C1c2ccccc2C(=O)N1CCCCn1cncn1

- inhibition [4]: 0%
SMILES: CCc1nccn1CCCN1C(=O)c2ccccc2C1=O
- Activity (Rattus norvegicus [9]): inactive

- inhibition [4]: 47%
SMILES: CC(CCn1cncn1)N1C(=O)c2ccccc2C1=O (stereo unspecified)
- Activity (Rattus norvegicus [10]): inactive

- inhibition [1]: 76%
SMILES: O=C1c2cccc(Br)c2C(=O)N1CCCn1cncn1
- Activity (Rattus norvegicus [2]): inactive

- inhibition [4]: 94%
SMILES: CC(CCn1ccnc1)N1C(=O)c2ccccc2C1=O (stereo unspecified)
- Activity (Rattus norvegicus [11]): Active

- inhibition [1]: 100%
- IC50 (Thromboxane-A synthase [8]): 400 nM
SMILES: O=C1c2ccc(Cl)c(Cl)c2C(=O)N1CCCn1ccnc1
- Activity (Rattus norvegicus [2]): inactive

- inhibition [4]: 20%
SMILES: O=C1c2ccccc2C(=O)N1CCn1ccnc1
- Activity (Rattus norvegicus [6]): Active

- inhibition [1]: 73%
SMILES: O=C1c2ccc(Cl)c(Cl)c2C(=O)N1CCCn1cncn1
- Activity (Rattus norvegicus [2]): inactive

- inhibition [4]: 22%
SMILES: Cc1nccn1CCCCN1C(=O)c2ccccc2C1=O
- Activity (Rattus norvegicus [10]): inactive

- inhibition [4]: 0%
SMILES: O=C1c2ccccc2C(=O)N1CCn1cncn1
- Activity (Rattus norvegicus [12]): Active
